In ChEMBL document CHEMBL3244352, “Synthesis and analgesic activity of some spiro[dibenz[b,f]oxepin-10,4'-piperidine] derivatives” (J Med Chem, 1979):

Columns and labels:
[1] = species: Mus musculus; assay: animal or person; assay type: functional; settings: CD-1 Charles River, sc
[2] = system: Mus musculus; assay: Analgesic activity in po dosed CD-1 Charles River mouse assessed as inhibition of phenyl-p-benzoquinine-induced writhing administered 15 to 90 mins prior to phenyl-p-benzoquinine challenge measured after 5 mins; assay type: functional
[3] = system: Mus musculus; assay: Ratio of ED50 for inhibition of phenyl-p-benzoquinine-induced writhing in po dosed CD-1 Charles River mouse to ED50 for inhibition of phenyl-p-benzoquinine-induced writhing in sc dosed CD-1 Charles River mouse; assay type: functional
Outline: (§1)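 Writhing ED50s came from male CD-1 mice, ten per dose, tested at peak time after sc or po dosing, with four doses plus a vehicle control (water with Tween 80) in randomized order. Writhes were counted for 10 min, beginning 5 min after 0.125% phenyl-p-benzoquinone. ED50 was estimated by linear regression of percent inhibition, and ratios were formed from these ED50s.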

[4] = system: Mus musculus; assay: Analgesic activity in CD-1 Charles River mouse at 25 mg/kg, sc measured for 15 to 60 mins by tail flick test relative to control; assay type: functional; settings: route subcutaneous
Outline: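 Male CD-1 mice, ten per group, were restrained and given an intense light-beam stimulus, and tail-flick latency was recorded. Two baseline readings were taken. Mice were excluded if their readings differed by more than 1 s or if including them would widen the group spread beyond 3 s. A cutoff was set from the baselines. Drug was given sc (vehicle 10 mL/kg), and mice were tested at 15, 30, 45 and 60 min. Responses beyond the cutoff counted as analgesia, reported as percent.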

[5] = system: Mus musculus; assay: Analgesic activity in CD-1 Charles River mouse assessed as inhibition of phenyl-p-benzoquinine-induced writhing at 25 mg/kg, sc administered 15 to 90 mins prior to phenyl-p-benzoquinine challenge measured after 5 mins relative to control; assay type: functional; settings: route subcutaneous
Outline: (§2)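 Male CD-1 Charles River mice (18-24 g), five per group, were given the drug 15, 30, 60 and 90 min before an injection of 0.125% phenyl-p-benzoquinone in 5% aqueous ethanol. The vehicle was distilled water with a few drops of Tween 80. Writhes were counted for 10 min, starting 5 min after the injection, with mice held singly in beakers. The read-out was percent inhibition of writhes versus vehicle-treated mice.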

[6] = system: Mus musculus; assay: Potency index, ratio of propoxyphene ED50 to compound ED50 for inhibition of phenyl-p-benzoquinine-induced writhing in po dosed CD-1 Charles River mouse; assay type: functional
Outline: as §1

[7] = system: Mus musculus; assay: Potency index, ratio of propoxyphene ED50 to compound ED50 for inhibition of phenyl-p-benzoquinine-induced writhing in sc dosed CD-1 Charles River mouse; assay type: functional
Outline: as §1

[8] = system: Mus musculus; assay: Analgesic activity in po dosed CD-1 Charles River mouse measured for 15 to 60 mins by tail flick test relative to control; assay type: functional
[9] = Ratio of ED50 for neurotoxicity in CD-1 Charles River mouse by rotarod test to ED50 for inhibition of phenyl-p-benzoquinine-induced writhing in CD-1 Charles River mouse; assay type: toxicity, organism-based; settings: CD-1, mouse, in vivo; read-out: Ratio ED50
[10] = system: Mus musculus; assay: Analgesic activity in sc dosed CD-1 Charles River mouse measured for 15 to 60 mins by tail flick test relative to control; assay type: functional
[11] = system: Mus musculus; assay: Analgesic activity in CD-1 Charles River mouse assessed as inhibition of phenyl-p-benzoquinine-induced writhing at 25 mg/kg, po administered 15 to 90 mins prior to phenyl-p-benzoquinine challenge measured after 5 mins relative to control; assay type: functional
Outline: as §2

[12] = system: Mus musculus; assay: Analgesic activity in CD-1 Charles River mouse assessed as inhibition of phenyl-p-benzoquinine-induced writhing at 5 mg/kg, po administered 15 to 90 mins prior to phenyl-p-benzoquinine challenge measured after 5 mins relative to control; assay type: functional
Outline: as §2

With `CCC(=O)O[C@](Cc1ccccc1)(c1ccccc1)[C@H](C)CN(C)C` [PROPOXYPHENE] the ED50 [1] was 3.9 mg/kg, the ED50 [2] was 24.6 mg/kg and the “Ratio ED50” value [3] was 6.3.
In the case of `Br.C#CCN1CCC2(CC1)C(=O)c1ccccc1Oc1ccccc12`, the Activity [4] is reported as 20% and the inhibition in vivo at 25 mg/kg [5] is reported as 57%.
With `Cl.O=C1c2cc(F)ccc2Oc2ccccc2C12CCNCC2` the “Ratio ED50” value [6] was 10, the Activity [4] was 75% and the “Ratio ED50” value [7] was 2. For the same compound, the ED50 [1] was 1.6 mg/kg, the ED50 [8] was 51.4 mg/kg and the ED50 [2] was 2.2 mg/kg. For the same compound, the “Ratio ED50” value [3] was 1 and the selectivity ratio [9] was 17.6.
In the case of `C#CCN1CCC2(CC1)C(=O)c1cc(Cl)ccc1Oc1ccccc12`, the Activity [4] is reported as 10% and the inhibition in vivo at 25 mg/kg [5] is reported as 32%.
Compound `Br.O=C1c2cc(Cl)ccc2Oc2ccccc2C12CCN(CCO)CC2` has an Activity [4] of 30% and an ED50 [1] of 7 mg/kg.
For `Br.O=C1c2cc(Cl)ccc2Oc2ccccc2C12CCNCC2`, the ED50 [1] was 3.7 mg/kg, the ED50 [2] was 7.7 mg/kg and the “Ratio ED50” value [3] was 2. For the same compound, the ED50 [10] was 12 mg/kg.
In the case of `Br.CCN1CCC2(CC1)C(=O)c1cc(Cl)ccc1Oc1ccccc12`, the Activity [4] is reported as 0% and the inhibition in vivo at 25 mg/kg [5] is reported as 67%.
In the case of `Br.CN1CCC2(CC1)C(=O)c1cc(F)ccc1Oc1ccccc12`, the “Ratio ED50” value [6] is reported as 10, the Activity [4] is reported as 30% and the “Ratio ED50” value [7] is reported as 2. The ED50 [1] was 1.9 mg/kg, the ED50 [2] was 2 mg/kg and the “Ratio ED50” value [3] was 1.
`CC(C)=CCN1CC[C@]2(C)c3cc(O)ccc3C[C@H]1[C@H]2C` [(+)-PENTAZOCINE] gave an ED50 [1] of 2.4 mg/kg.
With `Br.O=C1c2ccccc2Oc2ccccc2C12CCNCC2` the Activity [4] was 60%, the ED50 [1] was 1.7 mg/kg and the ED50 [2] was 7.5 mg/kg. For the same compound, the “Ratio ED50” value [3] was 4.5.
In the case of `Br.O=C1c2ccccc2Oc2ccccc2C12CCN(CCc1ccccc1)CC2`, the Activity [4] is reported as 40% and the ED50 [1] is reported as 21 mg/kg.
`Br.O=C(CCCN1CCC2(CC1)C(=O)c1cc(Cl)ccc1Oc1ccccc12)c1ccc(F)cc1` showed an Activity [4] of 20% and an inhibition in vivo at 25 mg/kg [5] of 49%.
For `Br.CN1CCC2(CC1)C(=O)c1ccccc1Oc1ccccc12`, the Activity [4] was 13% and the ED50 [1] was 5.2 mg/kg.
`Br.O=C1c2ccccc2Oc2ccccc2C12CCN(CCCOc1ccccc1)CC2` gave an Activity [4] of 20% and an inhibition in vivo at 25 mg/kg [5] of 55%.
For `Br.O=C1c2ccccc2Oc2ccccc2C12CCN(CCO)CC2`, the Activity [4] was 40% and the ED50 [1] was 2.8 mg/kg.
In the case of `Br.O=C1c2ccccc2Oc2ccccc2C12CCN(CC1CC1)CC2`, the ED50 [1] is reported as 6 mg/kg and the inhibition in vivo at 25 mg/kg [11] is reported as 59%.
In the case of `Br.O=C(CCCN1CCC2(CC1)C(=O)c1ccccc1Oc1ccccc12)c1ccc(F)cc1`, the Activity [4] is reported as 60% and the inhibition in vivo at 5 mg/kg [12] is reported as 67%.
Compound `Br.C=CCN1CCC2(CC1)C(=O)c1cc(Cl)ccc1Oc1ccccc12` has an Activity [4] of 10% and an inhibition in vivo at 25 mg/kg [5] of 37%.
For `Br.CCCN1CCC2(CC1)C(=O)c1cc(Cl)ccc1Oc1ccccc12`, the Activity [4] was 10% and the inhibition in vivo at 25 mg/kg [5] was 22%.
Work on `Br.O=C1c2cc(Cl)ccc2Oc2ccccc2C12CCN(CC1CC1)CC2` yielded an Activity [4] of 0% and an inhibition in vivo at 25 mg/kg [5] of 31%.
For `O=C1c2cc(Cl)ccc2Oc2ccccc2C12CCN(CCCOc1ccccc1)CC2`, the Activity [4] was 0% and the inhibition in vivo at 25 mg/kg [5] was 54%.
With `O=C1c2cc(Cl)ccc2Oc2ccccc2C12CCN(CCc1ccccc1)CC2` the Activity [4] was 0% and the inhibition in vivo at 25 mg/kg [5] was 30%.
For `CN1CC[C@]23c4c5ccc(O)c4O[C@H]2[C@@H](O)C=C[C@H]3[C@H]1C5.CN1CC[C@]23c4c5ccc(O)c4O[C@H]2[C@@H](O)C=C[C@H]3[C@H]1C5.O=S(=O)(O)O`, the ED50 [1] was 0.36 mg/kg.
In the case of `Br.CN1CCC2(CC1)C(=O)c1cc(Cl)ccc1Oc1ccccc12`, the ED50 [1] is reported as 3.5 mg/kg, the ED50 [2] is reported as 5.2 mg/kg and the “Ratio ED50” value [3] is reported as 1.5. The ED50 [10] was 13.2 mg/kg.
`CC(C)=CCN1CCC2(CC1)C(=O)c1cc(Cl)ccc1Oc1ccccc12` showed an inhibition in vivo at 25 mg/kg [5] of 42%.
